In ChEMBL document CHEMBL4765307, “Design, synthesis and biological activity of novel 2,3,4,5-tetra-substituted thiophene derivatives as PI3Kα inhibitors with potent antitumor activity” (Eur J Med Chem, 2020):
pIC50, pKi: −log10 of the molar value.

How the values were obtained:
[1] = target: PI3-kinase p110-alpha/p85-alpha (Homo sapiens, UniProt P42336); experiment: Inhibition of His-tagged human full length PI3Kalpha coexpressed with p85 alpha in baculovirus expression system using PIP2 peptide as substrate incubated for 1 hr in presence ATP by Kinase-Glo assay
Chain of PI3-kinase p110-alpha/p85-alpha (P27986 whole entry): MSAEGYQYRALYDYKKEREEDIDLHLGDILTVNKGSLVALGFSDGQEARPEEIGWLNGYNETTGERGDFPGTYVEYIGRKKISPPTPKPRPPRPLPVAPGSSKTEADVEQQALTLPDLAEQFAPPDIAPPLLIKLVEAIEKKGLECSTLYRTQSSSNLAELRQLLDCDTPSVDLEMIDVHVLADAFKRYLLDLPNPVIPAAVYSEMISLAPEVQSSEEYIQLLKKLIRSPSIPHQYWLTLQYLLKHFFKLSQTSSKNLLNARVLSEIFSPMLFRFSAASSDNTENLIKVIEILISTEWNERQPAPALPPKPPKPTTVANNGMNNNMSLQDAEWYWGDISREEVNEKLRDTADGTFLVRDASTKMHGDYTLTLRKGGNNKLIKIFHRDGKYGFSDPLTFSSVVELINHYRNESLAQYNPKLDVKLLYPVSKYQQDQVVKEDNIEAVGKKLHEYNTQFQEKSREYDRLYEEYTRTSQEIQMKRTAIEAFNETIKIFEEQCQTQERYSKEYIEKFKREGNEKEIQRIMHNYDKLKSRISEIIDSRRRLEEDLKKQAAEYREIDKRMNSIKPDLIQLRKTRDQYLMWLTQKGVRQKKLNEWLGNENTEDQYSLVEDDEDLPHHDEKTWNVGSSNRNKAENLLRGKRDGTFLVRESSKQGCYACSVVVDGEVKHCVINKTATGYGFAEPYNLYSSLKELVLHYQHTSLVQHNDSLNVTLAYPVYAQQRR
Chain of PI3-kinase p110-alpha/p85-alpha (P42336 whole entry): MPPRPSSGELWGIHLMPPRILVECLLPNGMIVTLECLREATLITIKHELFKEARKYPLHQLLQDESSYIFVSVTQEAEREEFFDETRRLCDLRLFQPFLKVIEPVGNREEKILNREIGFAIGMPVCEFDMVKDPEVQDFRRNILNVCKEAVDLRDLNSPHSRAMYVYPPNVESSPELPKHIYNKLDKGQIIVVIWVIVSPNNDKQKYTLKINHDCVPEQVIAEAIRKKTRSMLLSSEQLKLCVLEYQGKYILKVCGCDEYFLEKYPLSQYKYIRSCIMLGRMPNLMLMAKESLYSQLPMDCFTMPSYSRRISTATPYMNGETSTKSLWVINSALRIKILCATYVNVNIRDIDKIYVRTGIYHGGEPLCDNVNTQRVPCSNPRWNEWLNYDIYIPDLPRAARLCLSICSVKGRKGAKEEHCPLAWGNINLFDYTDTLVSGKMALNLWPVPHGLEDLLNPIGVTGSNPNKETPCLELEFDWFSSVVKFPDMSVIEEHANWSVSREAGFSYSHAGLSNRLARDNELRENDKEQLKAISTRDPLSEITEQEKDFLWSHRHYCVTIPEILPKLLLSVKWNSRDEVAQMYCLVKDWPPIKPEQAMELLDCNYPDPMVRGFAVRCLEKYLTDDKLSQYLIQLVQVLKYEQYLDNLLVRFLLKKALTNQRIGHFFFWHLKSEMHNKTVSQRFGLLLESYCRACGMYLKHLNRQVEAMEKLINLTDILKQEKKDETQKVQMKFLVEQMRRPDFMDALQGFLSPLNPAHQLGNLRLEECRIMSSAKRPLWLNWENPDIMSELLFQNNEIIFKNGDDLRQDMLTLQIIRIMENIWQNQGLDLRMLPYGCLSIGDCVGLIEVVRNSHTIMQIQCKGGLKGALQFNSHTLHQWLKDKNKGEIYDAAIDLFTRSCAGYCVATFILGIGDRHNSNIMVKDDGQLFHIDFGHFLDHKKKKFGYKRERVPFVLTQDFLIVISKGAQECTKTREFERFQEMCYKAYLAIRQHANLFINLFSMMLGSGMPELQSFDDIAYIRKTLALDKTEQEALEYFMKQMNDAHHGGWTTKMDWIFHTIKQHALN

[2] = test system: NCI-H1975; experiment: Antiproliferative activity against human NCI-H1975 cells harboring PIK3CA mutation assessed as reduction in cell viability after 3 days by CellTiter-Glo luminescence assay; assay type: functional, cell-based; conditions: NCI-H1975, 72 h
Procedure, shortened: (§1)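 ATCC lines, 10% FBS: T47D, H1975, H460 in RPMI1640; U87MG in DMEM; A549 in F12K. Seeded 3×10^3 per well the day before, exposed to 3-fold serial dilutions or DMSO for 3 days at 37 °C, 5% CO2; CellTiter-Glo luminescence.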

[3] = test system: NCI-H460; experiment: Antiproliferative activity against human NCI-H460 cells harboring PIK3CA mutation assessed as reduction in cell viability after 3 days by CellTiter-Glo luminescence assay; assay type: functional, cell-based; conditions: NCI-H460, 72 h; procedure, shortened: as §1
[4] = Apparent permeability across apical to basolateral side in human Caco2 cells at 2 uM incubated for 2 hrs by LC-MS/MS analysis; assay type: ADME, cell-based; conditions: Caco-2
Procedure, shortened: (§2)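 Caco-2 monolayers grown 21–28 days; compound 2 µM both directions in duplicate, DMSO <1%; 2 h at 37 °C, 5% CO2 without shaking. Donor and receiver levels by LC/MS/MS; integrity by lucifer yellow. Papp = (dCr/dt)×Vr/(A×C0); efflux ratio = Papp(B-A)/Papp(A-B).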

[5] = Apparent permeability across basolateral to apical side in human Caco2 cells at 2 uM incubated for 2 hrs by LC-MS/MS analysis; assay type: ADME, cell-based; conditions: Caco-2; procedure, shortened: as §2
[6] = target: T1, CYP1A2 (Homo sapiens, UniProt P05177); experiment: Inhibition of CYP1A2 in human liver microsomes using phenacetin as substrate at 10 uM preincubated for 10 mins followed by incubation with NADPH for 10 mins by LC- MS/MS analysis; assay type: ADME; conditions: probe phenacetin, time 20 min
T1 sequence (P05177 whole entry): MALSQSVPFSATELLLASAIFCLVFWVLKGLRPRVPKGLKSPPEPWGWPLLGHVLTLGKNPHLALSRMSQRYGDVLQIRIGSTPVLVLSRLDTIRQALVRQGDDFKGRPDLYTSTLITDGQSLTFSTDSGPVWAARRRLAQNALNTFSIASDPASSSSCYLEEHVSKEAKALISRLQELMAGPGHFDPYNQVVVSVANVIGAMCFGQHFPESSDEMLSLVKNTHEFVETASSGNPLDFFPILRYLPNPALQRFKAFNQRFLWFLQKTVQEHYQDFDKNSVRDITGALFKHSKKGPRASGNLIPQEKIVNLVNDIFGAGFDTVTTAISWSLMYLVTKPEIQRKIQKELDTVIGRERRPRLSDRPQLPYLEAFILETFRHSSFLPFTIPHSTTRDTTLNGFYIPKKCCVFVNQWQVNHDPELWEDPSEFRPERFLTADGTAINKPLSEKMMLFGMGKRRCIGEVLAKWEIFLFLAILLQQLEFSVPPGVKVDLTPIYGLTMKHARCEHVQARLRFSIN
Procedure, shortened: (§3)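 Human liver microsomes 0.25 mg/mL with probe substrate (CYP1A2 10 µM phenacetin; CYP2D6 5 µM dextromethorphan; CYP3A4 2 µM midazolam), test compound 10 µM; 10 min preincubation at 37 °C, NADPH added (final 10 mM), 10 min at 37 °C; stopped with cold acetonitrile containing internal standards; LC-MS/MS.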

[7] = target: CYP2D6 (Homo sapiens, UniProt P10635); experiment: Inhibition of CYP2D6 in human liver microsomes using dextromethorphan as substrate at 10 uM preincubated for 10 mins followed by incubation with NADPH for 10 mins by LC- MS/MS analysis; assay type: ADME; conditions: probe dextromethorphan, time 20 min; procedure, shortened: as §3
Chain of CYP2D6 (P10635 whole entry): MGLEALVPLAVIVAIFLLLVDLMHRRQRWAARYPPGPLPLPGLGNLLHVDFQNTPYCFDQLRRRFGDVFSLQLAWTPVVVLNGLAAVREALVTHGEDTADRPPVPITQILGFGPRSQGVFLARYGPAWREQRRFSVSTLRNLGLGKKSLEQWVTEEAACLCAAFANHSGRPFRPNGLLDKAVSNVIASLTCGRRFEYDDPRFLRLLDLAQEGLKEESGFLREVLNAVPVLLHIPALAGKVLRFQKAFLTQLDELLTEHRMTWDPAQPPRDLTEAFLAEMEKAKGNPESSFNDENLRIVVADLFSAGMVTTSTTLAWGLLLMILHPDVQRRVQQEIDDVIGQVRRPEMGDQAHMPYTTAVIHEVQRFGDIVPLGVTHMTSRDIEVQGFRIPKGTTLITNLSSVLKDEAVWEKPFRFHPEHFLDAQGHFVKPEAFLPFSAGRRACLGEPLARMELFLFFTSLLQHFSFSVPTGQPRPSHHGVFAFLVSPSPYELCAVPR

[8] = Cmax in Sprague-Dawley rat at 5 mg/kg, iv measured after 24 hrs by LC-MS/MS analysis; assay type: ADME, organism-based; set-up: route intravenous, dose 5 mg/kg, time 24 hrs; conditions: in vivo
Procedure, shortened: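 Male SD rats (n=6), single 5 mg/kg intravenous dose; heparinised blood at 0.083–24 h, centrifuged at 4 °C; plasma quantified by LC–MS/MS; noncompartmental parameters.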

[9] = target: PI3-kinase p110-delta/p85-alpha (Homo sapiens, UniProt O00329); experiment: Inhibition of N-terminal His6-tagged human recombinant full length PI3Kdelta co-expressed with human recombinant full length P85alpha in baculovirus infected Sf21 cells using PIP2 peptide as substrate incubated for 2 hrs in presence ATP by ADP-Glo Kinase Assay
Chain of PI3-kinase p110-delta/p85-alpha (P27986 whole entry): as the sequence (P27986 whole entry) above
Chain of PI3-kinase p110-delta/p85-alpha (O00329 whole entry): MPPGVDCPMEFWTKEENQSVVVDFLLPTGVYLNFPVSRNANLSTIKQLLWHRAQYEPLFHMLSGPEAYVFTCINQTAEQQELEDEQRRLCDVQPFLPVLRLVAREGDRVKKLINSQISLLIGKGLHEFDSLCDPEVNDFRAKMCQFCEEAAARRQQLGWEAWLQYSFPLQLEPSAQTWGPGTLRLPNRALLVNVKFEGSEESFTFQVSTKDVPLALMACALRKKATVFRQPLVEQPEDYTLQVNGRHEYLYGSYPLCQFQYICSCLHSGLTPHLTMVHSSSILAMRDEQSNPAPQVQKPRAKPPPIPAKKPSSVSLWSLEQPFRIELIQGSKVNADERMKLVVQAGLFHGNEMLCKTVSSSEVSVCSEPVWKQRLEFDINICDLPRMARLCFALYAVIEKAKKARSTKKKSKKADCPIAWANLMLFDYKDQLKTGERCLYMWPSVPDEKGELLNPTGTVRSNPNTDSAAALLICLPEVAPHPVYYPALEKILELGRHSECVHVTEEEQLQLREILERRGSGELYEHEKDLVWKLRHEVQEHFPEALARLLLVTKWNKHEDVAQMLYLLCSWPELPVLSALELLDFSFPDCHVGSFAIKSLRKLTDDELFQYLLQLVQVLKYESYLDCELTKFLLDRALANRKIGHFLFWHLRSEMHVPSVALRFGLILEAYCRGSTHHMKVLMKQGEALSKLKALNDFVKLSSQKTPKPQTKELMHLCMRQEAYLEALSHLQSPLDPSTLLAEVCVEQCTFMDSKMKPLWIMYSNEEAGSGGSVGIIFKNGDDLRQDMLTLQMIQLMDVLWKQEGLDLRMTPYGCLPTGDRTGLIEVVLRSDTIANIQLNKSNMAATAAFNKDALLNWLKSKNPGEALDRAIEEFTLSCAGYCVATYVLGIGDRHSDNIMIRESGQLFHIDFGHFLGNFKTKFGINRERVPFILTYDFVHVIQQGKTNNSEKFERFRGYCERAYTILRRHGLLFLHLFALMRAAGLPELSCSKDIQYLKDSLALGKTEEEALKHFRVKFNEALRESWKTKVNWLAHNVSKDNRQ
Procedure, shortened: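 ADP-Glo reagent 1 for 40 min, then reagent 2 with 60 min equilibration. IC50 from inhibition curves; average of at least two runs.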

[10] = Clearance in human liver microsomes at 1 uM measured after 60 mins by LC-MS/MS analysis; assay type: ADME, Microsome; conditions: read-out: CLH
Procedure, shortened: (§4)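 Compound 1 µM with human or rat microsomes 0.5 mg/mL, preincubated 10 min at 37 °C in 100 mM potassium phosphate pH 7.4, 10 mM MgCl2; started with NADPH, sampled 0–60 min, quenched with cold acetonitrile, LC–MS/MS. A parallel no-NADPH control was run.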

[11] = Metabolic stability in rat liver microsomes assessed as parent compound remaining at 1 uM preincubated for 10 mins followed by incubation in phosphate buffer at pH 7.4 for 60 mins by LC-MS/MS analysis; assay type: ADME, Microsome; conditions: time 70 min, read-out: Stabilty; procedure, shortened: as §4
[12] = Half life in human liver microsomes at 1 uM by LC-MS/MS analysis; assay type: ADME, Microsome; procedure, shortened: as §4
[13] = target: Phosphatidylinositol 4,5-bisphosphate 3-kinase catalytic subunit alpha isoform (Homo sapiens) (UniProt P42336); experiment: Inhibition of PI3Kalpha in human T47D cells assessed as inhibition of insulin-stimulated Akt phosphorylation at Ser473 residue at 0.3 uM preincubated for 2 hrs followed by incubation with insulin for 2 hrs by western blot analysis relative to control; assay type: cell-based; conditions: time 4.0 hrs
Chain of Phosphatidylinositol 4,5-bisphosphate 3-kinase catalytic subunit alpha isoform (Homo sapiens) (P42336 whole entry, canonical isoform): as the sequence (P42336 whole entry) above
Procedure, shortened: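 T47D cells given compound at 37 °C for 2 h, then stimulated with 1 µg/mL insulin for 2 h; lysed in RIPA with protease/phosphatase inhibitors and 1 mM PMSF; BCA-normalised SDS-PAGE, PVDF blot probed overnight at 4 °C for total Akt and pAkt Ser473, infrared secondary detection.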

[14] = Metabolic stability in human liver microsomes assessed as parent compound remaining at 1 uM preincubated for 10 mins followed by incubation in phosphate buffer at pH 7.4 for 60 mins by LC-MS/MS analysis; assay type: ADME, Microsome; conditions: time 70 min, read-out: Stabilty; procedure, shortened: as §4

Molecule `N#Cc1c(N2CCOCC2)sc(-c2nc[nH]n2)c1-c1ccc(NC(=O)Nc2ccccc2Cl)cc1` has a pIC50 [1] of 8.04, a pKi [1] of 8.29 and a pIC50 [2] of 5.97. The pIC50 [3] was 6.70, the Papp A→B at 2 h, 2 µM [4] was 7.8 ×10⁻⁶ cm/s and the Papp B→A at 2 h, 2 µM [5] was 8.4 ×10⁻⁶ cm/s. For the same molecule, the inhibition at 10 min, 10 µM [6] was 27.8%, the inhibition at 10 min, 10 µM [7] was 28% and the Cmax [8] was 2570 ng/mL. It also gave a pIC50 [9] of 6.56, a pKi [9] of 6.61 and a microsomal CLint at 1 µM [10] of 24.8 µL/min/mg. It also gave a remaining at 1 h, 1 µM [11] of 42.6%, a half-life at 1 µM [12] of 58.3 min and an inhibition [13] of 59%. For the same molecule, the remaining at 1 h, 1 µM [14] was 47.8%.
